For series [1], the system named is Leishmania donovani. Nature of the series: Antileishmanial activity against extracellular promastigote form of Leishmania donovani MHOM/IN/80/Dd8 expressing firefly luciferase gene assessed as inhibition of parasitic multiplication at 25 uM after 96 hrs by luminescence analysis. Type of series: functional. Particulars: for inhibition at 25 µM: MHOM/IN/80/Dd8, 96 h. In a few lines:
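Late-log luciferase-expressing Dd8 promastigotes, 5 × 10⁵/mL in complete M-199, incubated with compound at 24 °C for 96 h. Aliquot mixed with Steady Glo and luminescence read as RLU. Inhibition of multiplication taken from luciferase signal of treated versus untreated parasites.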

The test system of series [2] is Leishmania donovani. Nature of the series: Antileishmanial activity against intracellular amastigote form of Leishmania donovani MHOM/IN/80/Dd8 expressing luciferase gene infected in mouse J774A1 cells after 72 hrs by luminescence analysis. Type of series: functional, organism-based. Particulars: MHOM/IN/80/Dd8, J774.A1, 72 h. An outline of the steps:
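J774A.1 macrophages (4 × 10⁴/mL, RPMI-1640 + 10% HIFBS, 37 °C, 5% CO₂), after 24 h infected with stationary-phase luciferase promastigotes (4 × 10⁵/mL). Free parasites washed off after 24 h. Compound added at up to 7 dilutions from 40 μM for 72 h. Luminescence read after Steady Glo in PBS. IC₅₀ from four-parameter Hill fit; at least duplicate measurements.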

Series [3] can be described thus: Selectivity index, ratio of CC50 for African green monkey Vero cells to IC50 for Leishmania donovani MHOM/IN/80/Dd8 intracellular amastigote form expressing luciferase gene infected in mouse J774A1 cells. Type of series: functional, J774.A1. An outline of the steps: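 Ratio of CC₅₀ in Vero cells (72 h MTT) to IC₅₀ against luciferase-expressing amastigotes in J774A.1 macrophages (72 h luminescence).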

A short description of series [4]: Cytotoxicity against African green monkey Vero cells after 72 hrs by MTT assay. Type of series: cell-based. Particulars: chlorocebus sabaeus. An outline of the steps: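 Vero cells at 1 × 10⁵/mL exposed to seven concentrations from 400 μM at 37 °C, 5% CO₂, for 72 h. MTT (5 mg/mL) added for 2 h at 37 °C, formazan dissolved in DMSO, absorbance read at 544 nm. CC₅₀ estimated by the Huber and Koella method; at least duplicate measurements.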
(In general: Formazan colour is commonly taken as a measure of viable cells.)

Series [5] has as its system Leishmania donovani. Description: Antileishmanial activity against Leishmania donovani MHOM/IN/80/Dd8 amastigotes infected in syrian golden hamster assessed as decrease in parasite count in spleen at 30 mg/kg/day, po for 5 days measured on day 28 after last dose administration by giemsa staining. The format is functional. As to conditions: MHOM/IN/80/Dd8, Spleen. An outline of the steps:
(§1)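 Golden hamsters of either sex infected intracardially with 1 × 10⁷ L. donovani Dd8 amastigotes. After 15−20 days, pretreatment spleen biopsy; animals with +1 grade infection (5−10 amastigotes/100 spleen cell nuclei) used, 5−6 per compound. Aqueous suspensions dosed IP or PO for 5−10 consecutive days starting 2 days after biopsy. Splenic biopsies on day 7 and 28 after last dose, Giemsa counts; PI = 100 − [(ANAT×100)/(INAT×TIUC)].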

In series [6] the test system is Leishmania donovani. Description: Antileishmanial activity against Leishmania donovani MHOM/IN/80/Dd8 amastigotes infected in syrian golden hamster assessed as decrease in parasite count in spleen at 30 mg/kg/day, po for 5 days measured on day 7 after last dose administration by giemsa staining. Type of series: functional. Particulars: MHOM/IN/80/Dd8, Spleen. An outline of the steps:
as §1

In series [7] the test system is Leishmania donovani. Nature of the series: Antileishmanial activity against Leishmania donovani MHOM/IN/80/Dd8 amastigotes infected in syrian golden hamster assessed as decrease in parasite count in spleen at 50 mg/kg/day, po for 5 days measured on day 7 after last dose administration by giemsa staining. Type of series: functional. As to conditions: MHOM/IN/80/Dd8, Spleen. In a few lines: as §1

In series [8] the test system is Leishmania donovani. Description: Antileishmanial activity against Leishmania donovani MHOM/IN/80/Dd8 amastigotes infected in syrian golden hamster assessed as decrease in parasite count in spleen at 50 mg/kg/day, po for 5 days measured on day 28 after last dose administration by giemsa staining. As to conditions: MHOM/IN/80/Dd8, Spleen. Type of series: functional. An outline of the steps:
as §1

A short description of series [9]: Cytotoxicity against mouse J774A1 cells infected with Leishmania donovani expressing luciferase gene. Particulars: j774.a1. The format is cell-based.
The test system of series [10] is Leishmania donovani. Description: Antileishmanial activity against Leishmania donovani MHOM/IN/80/Dd8 amastigotes infected in syrian golden hamster assessed as decrease in parasite count in spleen at 40 mg/kg/day, ip for 5 days measured on day 7 after last dose administration by giemsa staining. The format is functional, organism-based. In a few lines:
as §1

Series [11] deals with Leishmania donovani. Description: Antileishmanial activity against Leishmania donovani MHOM/IN/80/Dd8 amastigotes infected in syrian golden hamster assessed as decrease in parasite count in spleen at 40 mg/kg/day, ip for 5 days measured on day 28 after last dose administration by giemsa staining. Type of series: functional, organism-based. An outline of the steps: as §1

Active and inactive are the calls of the source. The calls are words filed in the database; no cut-off is given here.

Broadly, the inhibition is the percentage by which the read-out fell short of the control. The IC50 is the concentration at which inhibition is half-maximal. For the molecule `CC(C)=CCCC1(C)C=Cc2c(ccc(C(=O)/C=C/c3ccc4oc(C(=O)c5ccccc5)cc4c3)c2O)O1` (stereo unspecified), in series [1], the inhibition at 25 µM was determined as 94.4%. Also, in [2], the half-inhibitory concentration (IC50) was greater than 20 µM.
A word on the CC50: it is the concentration giving 50% cytotoxicity. Turning to `CC(=O)N1N=C(c2ccc3c(c2O)C=CC(C)(CCC=C(C)C)O3)CC1c1cccnc1` (stereo unspecified), in series [3], the “Ratio CC50/IC50” value was determined as 13.8. Further, the inhibition at 25 µM in series [1] is 99.5%. In series [4], this molecule gave a CC50 at 72 h of 88.5 µM. In series [2], the IC50 was 6.4 µM.
As usually defined, the inhibition in vivo is the share of the control response that was lost under treatment. Consider `CCCCCCCCCCCCCCCCOP(=O)([O-])OCC[N+](C)(C)C` [MILTEFOSINE], for which the inhibition in vivo at 30 mg/kg/day in [5] was found to be 83.2%; in series [6], 98.5%. In addition, the inhibition at 25 µM in series [1] turned out to be 100%.
With `COc1ccc(C(=O)c2cc3cc(/C=C/C(=O)c4ccc5c(c4O)C=CC(C)(CCC=C(C)C)O5)ccc3o2)cc1` (stereo unspecified), in series [1], the inhibition at 25 µM was determined as 92.9%. The half-maximal inhibitory concentration (IC50) in series [2] was greater than 20 µM.
Taken in the same sequence, the figures for `CC(C)=CCCC1(C)C=Cc2c(ccc(/C=C/C(=O)c3ccc(C)c(C)c3)c2O)O1` (stereo unspecified) were 93.2% and greater than 20 µM.
For `CC(C)=CCCC1(C)C=Cc2c(ccc(C(=O)/C=C/c3cccc(-c4ncc(-c5cccc(O)c5)o4)c3)c2O)O1` (stereo unspecified), the “Ratio CC50/IC50” value in series [3] was greater than 68.9. Further, the inhibition at 25 µM in [1] amounted to 99.5%. This molecule registered a CC50 at 72 h in series [4] greater than 400 µM. The IC50 in series [2] was determined as 5.8 µM.
On to `CC(C)=CCCC1(C)C=Cc2c(ccc(C(=O)/C=C/c3ccc4occc4c3)c2O)O1` (stereo unspecified), for which, in [1], the inhibition at 25 µM worked out at 96.5%. For the same molecule, the IC50 in [2] was greater than 20 µM.
As to `CC(C)=CCCC1(C)C=Cc2c(ccc(C(=O)/C=C/c3cccnc3)c2OCCN2CCCCC2)O1` (stereo unspecified), the inhibition in vivo at 50 mg/kg/day in [7] was 73.2%; in series [8], 50%. Moreover, the “Ratio CC50/IC50” value in [3] turned out to be 38.3. Also, in series [1], the inhibition at 25 µM was determined as 99.8%. Moreover, the CC50 at 72 h in [4] was 65.2 µM. Besides, in [2], 1.7 µM corresponded to half-maximal inhibition (IC50).
On to `CC(C)=CCCC1(C)C=Cc2c(ccc(C(=O)/C=C/c3cc(C=O)ccc3O)c2O)O1` (stereo unspecified), for which the “Ratio CC50/IC50” value in series [3] is listed as 5.5. Further, the inhibition at 25 µM in series [1] is 91.2%. In series [4], this molecule displayed a CC50 at 72 h of 59.4 µM. In series [2], this molecule returned an IC50 of 10.7 µM.
On to `CC(C)=CCCC1(C)C=Cc2c(ccc(C(=O)/C=C/c3cc4cc(C)ccc4nc3Cl)c2O)O1` (stereo unspecified), for which the inhibition at 25 µM in [1] came out at 100%. Besides, in [9], the Activity entry was “Toxic”.
In the case of sodium stibogluconate, the inhibition was found to be 89.5% in series [10] and 72.5% in [11]. Besides, the inhibition entry in series [1] was “inactive”.
Consider `CC(C)=CCCC1(C)C=Cc2c(ccc(C(=O)/C=C/c3ccc(O)cc3)c2O)O1` (stereo unspecified) [LESPEOL], for which, in series [3], the “Ratio CC50/IC50” value was found to be 11.5. In addition, the inhibition at 25 µM in [1] was 97.5%. In series [4], this molecule displayed a CC50 at 72 h of 190 µM. Besides, in [2], half-maximal inhibition (IC50) was put at 16.5 µM.
For the molecule `CC(C)=CCCC1(C)C=Cc2c(ccc(/C=C/C(=O)c3ccc(C)cc3)c2O)O1` (stereo unspecified), the inhibition at 25 µM in series [1] was found to be 92.7%. The same molecule came in with an IC50 in series [2] greater than 20 µM.
With `CC(C)=CCCC1(C)C=Cc2c(ccc(C(=O)/C=C/c3ccc(OCCN4CCCCC4)cc3)c2OCCN2CCCCC2)O1` (stereo unspecified), the “Ratio CC50/IC50” value in series [3] is 31.9. Besides, in [1], the inhibition at 25 µM was 99.9%. In [2], this molecule showed an IC50 of 6.3 µM.
On to `COc1ccc(/C=C/C(=O)c2ccc3c(c2O)CCC(C)(CCCC(C)C)O3)cc1` (stereo unspecified), for which the inhibition at 25 µM in series [1] was found to be 62.3%. In [2], the IC50 was greater than 20 µM.
With `CC(C)=CCCC1(C)C=Cc2c(ccc(C(=O)CCc3cccnc3)c2O)O1` (stereo unspecified), in [3], the “Ratio CC50/IC50” value came to 24.1. For the same molecule, the inhibition at 25 µM in series [1] came to 98.5%. This molecule returned a CC50 at 72 h in series [4] of 266 µM. This molecule came in with an IC50 in [2] of 11 µM.
`CC(C)=CCCC1(C)C=Cc2c(ccc(C(=O)/C=C/c3ccc(O)c(C=O)c3)c2O)O1` (stereo unspecified): the inhibition at 25 µM in series [1] was found to be 94.6%. In addition, in [2], the IC50 was greater than 20 µM.

Values taken from ChEMBL document CHEMBL3259690, “Synthesis, structure-activity relationships, and biological studies of chromenochalcones as potential antileishmanial agents” (J Med Chem, 2014).
